A selection: hits, their analogues and other compounds. The true share with any hit is near 1.7%.
Cneo AK release: Cryptococcus neoformans lysis via adenylate kinase release. C. neoformans lysis, adenylate kinase release luminescence, 4 h; normalised: neutral wells 0, clomiphene wells 100. lysis activity, % at 15 µM. hit rate 0.2% among 360,000;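 active means mean lysis activity across replicates of at least 80%, whatever share of replicates individually reach that level; inactive means mean lysis activity below 80%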
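Signal: Adenylate kinase release luminescence | Assay system: Log-phase Cryptococcus neoformans yeast cells | Input: Cells at 5 × 10^6 per mL | Buffer or medium: Fresh YPD growth medium | Compound: Single dose | Schedule: Static 4 h at 37 °C with compound, 1 h detection | Controls: Clomiphene | Read-out: Luminescence rise reflecting yeast cell lysis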
CaV13 ICDI inh: Primary screen for inhibitors of IQ motif and Ca2+-dependent inactivation inhibitor domain binding in CACNA1D, Förster resonance energy transfer in living cells, … | HEK cells, CFP/YFP FRET ICDI-IQ, plate reader, 10 min; percent FRET-ratio fall versus neutral wells | inhibition, % at 12.3 µM | hit rate 0.098% among 340,000 | AID 743397;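 active means mean replicate inhibition of at least 30% and at least 1% of replicates passing that level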;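 further: 0% = median of the neutral control wells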
F508del corr: CFTR F508del correction in bronchial cells | activity (quench increase), % at 7.58 µM | hit rate 0.36% among 350,000 | CFBE cells, YFP halide quenching; stimulated with forskolin plus potentiator P3; % fluorescence drop versus neutral controls;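 active means mean added fluorescence quench of at least 8% versus neutral control, with both replicates also reaching 8%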;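 further: cells transiently co-express mutant CFTR-F508del with the halide-sensitive YFP; corrector assay measuring rescue of mutant channel to the surface after 24 h compound exposure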
rRNA inh HTS: inhibitors of bacterial rRNA selective over humanized ribosomes | E. coli WT GFP vs humanized-ribosome RFP mutants, fluorescence, 24 h; active compounds read low; DMSO median 0, no signal -100 | GFP signal change (wild-type ribosome), % (concentration not given with the values) | hit rate 1.6% among 350,000;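 active means significant combined selectivity score with lowered wild-type GFP, culture density cut under 30%, mutant RFP and density less affected; inactive means any of these conditions unmet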
The depositor's hits bear a star; / = no result given; + = active, no number; ! = not confirmed by another sample.

SMILES	Cneo AK release	CaV13 ICDI inh	F508del corr	rRNA inh HTS
COc1cc(/C=C2\SC(=Nc3ccc(Cl)c(C(=O)O)c3)NC2=O)c(Br)c(Br)c1O	-1.9	-16.8	29.0*	13.0
COc1ccc(C(=O)NC(=S)NNC(=O)c2ccccc2C)cc1	2.2	-2.5	1.9	-41.0*
COc1ccc(CNC(=O)C[C@H]2CC[C@H]3[C@@H](COc4ccc(NC(=O)C5CC5)cc4C(=O)N3C)O2)cc1	91.3*	/	2.1	-0.3
Cc1ccc2ccccc2c1CSc1nc(N)nc2c1ncn2CC(C)C	/	-6.5	1.8	-29.8*
O=C(Cn1c(=O)n(Cc2ccco2)c(=O)c2c3c(sc21)CCCCC3)c1ccccc1	-2.2	-7.0	0.0	-19.4*
O=[N+]([O-])c1cccc(N=NNc2cccc([N+](=O)[O-])c2)c1	-1.8	-6.3	3.0	-27.1*
Cc1noc(C)c1NC(=O)N(C)C[C@@H]1OCCCC[C@H](C)Oc2ccc(NC(=O)Nc3ccccc3)cc2C(=O)N([C@H](C)CO)C[C@@H]1C	17.3	/	0.8	1.5
CN(CCOCCOc1ccc(Cl)cc1Br)Cc1ccccc1	/	/	2.0	-36.6*
Cc1noc(C)c1NC(=O)N(C)C[C@H]1OCCCC[C@@H](C)Oc2ccc(NS(=O)(=O)c3ccccc3)cc2C(=O)N([C@H](C)CO)C[C@H]1C	-2.2	/	-0.7	-5.3
O=C(COC(=O)c1cccnc1Cl)Nc1ccccc1OC(F)F	/	-4.6	-1.5	-3.0
Cc1cccc(N=C2NC(=O)/C(=C/c3cccn3C)S2)c1C	1.0	-15.0	3.8	-25.6*
Brc1ccc2c(c1)C(C1=NCCN1)c1ccccc1CS2 (stereo not drawn)	-0.5	-3.3	10.8*	23.1
COc1cccc(-c2ccc([C@H]3[C@@H](CO)N4C(=O)CN(C(=O)C5CCCCC5)C[C@@H]34)cc2)c1	/	/	-1.9	-4.4
COc1ccc(C(=O)C2CCCN(Cc3ccc4nonc4c3)C2)c(OC)c1 (stereo not drawn)	-3.1	6.5	0.4	-28.1*
COc1ccc(/C=C2\Oc3cc(OCC(N)=O)ccc3C2=O)cc1OC	-3.7	-41.0	1.1	-28.7*
CC(=O)N(C)C[C@@H]1Oc2cc(-c3ccc(C#N)cc3)ccc2S(=O)(=O)N([C@@H](C)CO)C[C@H]1C	2.4	/	1.0	-1.8
CCc1ccccc1NC(=S)N1N=CCC1c1ccccc1 (stereo not drawn)	1.4	-6.3	2.4	-5.4
COc1ccc(OC(=O)c2ccncc2)cc1	-4.4	-8.4	/	/
COc1ccccc1-c1ccc2c(c1)O[C@H](CN(C)Cc1ccc3c(c1)OCO3)[C@H](C)CN([C@H](C)CO)S2(=O)=O	-1.0	/	-0.8	-3.2
CC(C)c1nc2oc3c(NCCO)ncnc3c2c2c1COC(C)(C)C2	-17.0	-2.5	12.7*	-1.1
O=C(CSc1nnc(-c2ccncc2)n1Cc1ccco1)c1ccc(Cl)cc1	8.3	/	/	-19.9*
O=C(C[C@@H]1C[C@@H]2c3cc(NS(=O)(=O)c4ccc(F)cc4)ccc3O[C@@H]2[C@@H](CO)O1)NC1CCCC1	-1.9	/	0.9	1.4
COc1ccc(CN(C)C[C@H]2OCCCC[C@H](C)Oc3ccc(NS(=O)(=O)c4ccc(Cl)cc4)cc3C(=O)N([C@@H](C)CO)C[C@@H]2C)cc1	1.3	/	1.0	6.7
COC(=O)N(C)C[C@H]1OCc2cn(nn2)CCCC(=O)N([C@@H](C)CO)C[C@@H]1C	83.8*!	-7.2	-2.9	0.3
Cc1ccc(C(=O)Nc2scc(-c3ccccc3)c2C(=O)O)o1	/	-3.5	-0.6	-34.2*
SMILES	Cneo AK release	CaV13 ICDI inh	F508del corr	rRNA inh HTS
Cc1ccc([N+](=O)[O-])cc1S(=O)(=O)NCCc1c(C)[nH]c2c(C)cccc12	-0.8	-13.9	/	-20.2*
COc1cccc(C=NNC(=O)CCCC(=O)NN=Cc2cccc(OC)c2)c1	-18.6	-8.0	-0.3	-2.1
Cc1nn(C)cc1NC(=O)C[C@H]1CC[C@H]2[C@H](COc3ccc(NC(=O)C4CCOCC4)cc3C(=O)N2C)O1	9.4	/	/	3.1
COc1ccc2c3c(n(C)c2c1)[C@@H](CO)N(S(=O)(=O)c1cn(C)cn1)CC31CCN(C)CC1	/	/	/	3.4
O=C(Cc1nc2ccccc2[nH]c1=O)c1ccccc1	/	57.9*	3.3	-9.1
CN1CCc2c(sc(NC(=O)c3cc(Cl)sc3Cl)c2C(N)=O)C1	-0.2	+	1.8	-1.9
O=S(=O)(Nc1cccnc1)c1ccc(F)cc1	0.7	-2.3	-2.0	-0.1
Cc1cccc(NC(=S)N2N=CCC2c2ccccc2)c1 (stereo not drawn)	-0.2	-5.3	/	-22.8*
CN(C)CCNc1ccc(CO)c2sc3ccc(O)cc3c(=O)c12	/	-5.5	6.8	-34.6
COCC(=O)N(C)C[C@H]1Oc2ncc(-c3ccccc3F)cc2C(=O)N([C@H](C)CO)C[C@H]1C	21.6	/	-1.1	1.5
CC(C)[C@H]1CC=CC[C@H](C)Oc2ccccc2C(=O)N(C)[C@@H](C)C(=O)N1 (mixture of isomers)	/	/	/	-0.7
C[C@H](CO)N1C[C@H](C)[C@@H](CN(C)CC2CC2)OCCCC[C@H](C)Oc2ccc(NC(=O)c3ccncc3)cc2C1=O	2.4	/	3.5	5.3
COc1ccccc1/C=N/Nc1nc(C)cc(=O)[nH]1	-0.6	40.3*	1.6	8.8
COc1ccc(NC(=O)Nc2ccc3c(c2)CC(=O)N([C@H](C)CO)C[C@H](C)[C@@H](CN(C)C(=O)NC2CCCCC2)O3)cc1	1.1	/	-1.9	1.4
CCOC(=O)N1CCC(NC(=O)c2ccc3c(c2)N=C(C)c2c(C)ccc(C)c2S3)CC1	-0.2	-7.5	10.6*	-15.1
COc1cccc(C(=O)Oc2c(Br)cc(Br)cc2/C=N/NC(=O)c2cc(C)[nH]n2)c1	/	-8.1	5.3	-20.4*
Cc1cccc(-c2ccc([C@H]3[C@H](CO)N4CCCCN(S(=O)(=O)c5ccccc5C)C[C@@H]34)cc2)c1	0.2	/	-3.6	-38.6*
C[C@H](CO)N1C[C@H](C)[C@H](CN(C)C(=O)NC2CCCCC2)Oc2cc(C#Cc3ccc(F)cc3)ccc2S1(=O)=O	-6.0	/	8.2*	-0.4
C[C@@H]1C/C=C\C[C@@H](c2ccc3c(c2)OCO3)NC(=O)[C@@H](c2ccccc2)CC(=O)N1	/	/	/	-1.2
COc1ccccc1C#Cc1ccc2c(c1)O[C@@H](CN(C)Cc1cccnc1)[C@H](C)CN([C@@H](C)CO)S2(=O)=O	-3.0	/	9.5*	-8.4
COc1ccccc1CNC(=O)C[C@H]1C[C@H]2c3cc(NC(=O)Nc4ccccc4F)ccc3O[C@H]2[C@H](CO)O1	3.7	/	-1.4	1.5
COc1ccc(/C=C(\NC(=O)c2ccc([N+](=O)[O-])cc2)C(=O)NCCCN2CCOCC2)cc1	9.2	-4.2	0.9	-14.2*
CC(=O)n1nc(-c2ccccc2)nc1NCc1ccc(N(C)C)cc1	-0.1	1.1	0.1	-24.6*
Cc1cc(OCC(=O)N(C)Cc2ccccc2)ccc1Cl	-0.3	-21.2	3.3	-29.9*
CCOC(=O)c1nc(S(C)(=O)=O)ncc1N1CCOCC1	-0.2	/	/	/
COc1ccc2sc3cccc(NCCN(C)C)c3c(=O)c2c1	/	-5.2	12.3*	-6.4
CC(C)NC(=O)Nc1ccc2c(c1)CC(=O)N([C@H](C)CO)C[C@H](C)[C@H](CN(C)Cc1ccccc1)O2	-1.7	/	-1.1	3.1
OC[C@H]1[C@@H](c2ccc(/C=C/c3ccccc3)cc2)[C@@H]2CN(Cc3cccnc3)CCCCN12	1.0	/	1.1	5.8

High-throughput results: PubChem, Broad Institute
